Results published in ChEMBL document CHEMBL3124806, “Imidazopyridine-fused [1,3]-diazepinones: synthesis and antiproliferative activity” (Eur J Med Chem, 2014).

Tests used:
Format in all cases: functional
NCI-H226 = assay: Cytotoxicity against human NCI-H226 cells assessed as cell growth at 10 uM after 48 hrs by SRB assay relative to untreated control; conditions: NCI-H226, 48 h, read-out: Activity
Summary of the method: (§1)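 NCI-60 one-dose screen: each agent added at 10 µM, cultures incubated 48 h. Endpoint by sulforhodamine B protein-binding dye read spectrophotometrically; growth expressed as percent of untreated control cells.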

HOP-62 = assay: Cytotoxicity against human HOP62 cells assessed as cell growth at 10 uM after 48 hrs by SRB assay relative to untreated control; conditions: HOP-62, 48 h, read-out: Activity
Summary of the method: (§2)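 NCI-60 panel screen at a single concentration of 10 μM with 48 h incubation. Cell density measured by sulforhodamine B protein-binding dye and read spectrophotometrically. Growth expressed as percent of untreated control cells.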

SW-620 = assay: Cytotoxicity against human SW620 cells assessed as cell growth at 10 uM after 48 hrs by SRB assay relative to untreated control; conditions: SW-620, 48 h, read-out: Activity
Summary of the method: (§3)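 NCI-60 single-dose screen. Compounds were added to the cultures at 10 μM and incubated for 48 h. The end point was sulforhodamine B protein staining read spectrophotometrically. Growth is reported as percent of untreated control cells.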

SR = assay: Cytotoxicity against human SR cells assessed as cell growth at 10 uM after 48 hrs by SRB assay relative to untreated control; conditions: read-out: Activity; summary of the method: as §3
NCI-H460 = assay: Cytotoxicity against human NCI-H460 cells assessed as cell growth at 10 uM after 48 hrs by SRB assay relative to untreated control; conditions: NCI-H460, 48 h, read-out: Activity; summary of the method: as §1
[1] = Cytotoxicity against human UACC257 cells assessed as cell growth at 10 uM after 48 hrs by SRB assay relative to untreated control; conditions: UACC-257, 48 h, read-out: Activity; summary of the method: as §3
[2] = Cytotoxicity against human UO31 cells assessed as cell growth at 10 uM after 48 hrs by SRB assay relative to untreated control; conditions: UO-31, 48 h, read-out: Activity; summary of the method: as §3
SF-295 = assay: Cytotoxicity against human SF295 cells assessed as cell growth at 10 uM after 48 hrs by SRB assay relative to untreated control; conditions: SF-295, 48 h, read-out: Activity; summary of the method: as §1
[3] = Cytotoxicity against human OVCAR4 cells assessed as cell growth at 10 uM after 48 hrs by SRB assay relative to untreated control; conditions: OVCAR-4, 48 h, read-out: Activity; summary of the method: as §1
786-0 = assay: Cytotoxicity against human […] cells assessed as cell growth at 10 uM after 48 hrs by SRB assay relative to untreated control; conditions: 786-0, 48 h, read-out: Activity; summary of the method: as §2
LOX IMVI = assay: Cytotoxicity against human LOXIMVI cells assessed as cell growth at 10 uM after 48 hrs by SRB assay relative to untreated control; conditions: read-out: Activity; summary of the method: as §2
SK-MEL-28 = assay: Cytotoxicity against human SK-MEL-28 cells assessed as cell growth at 10 uM after 48 hrs by SRB assay relative to untreated control; conditions: SK-MEL-28, 48 h, read-out: Activity; summary of the method: as §3
K562 = assay: Cytotoxicity against human K562 cells assessed as cell growth at 10 uM after 48 hrs by SRB assay relative to untreated control; conditions: K562, 48 h, read-out: Activity; summary of the method: as §2
[4] = Cytotoxicity against human OVCAR5 cells assessed as cell growth at 10 uM after 48 hrs by SRB assay relative to untreated control; conditions: OVCAR-5, 48 h, read-out: Activity; summary of the method: as §1
PC-3 = assay: Cytotoxicity against human PC3 cells assessed as cell growth at 10 uM after 48 hrs by SRB assay relative to untreated control; conditions: PC-3, 48 h, read-out: Activity; summary of the method: as §1
MDA-MB-435 = assay: Cytotoxicity against human MDA-MB-435 cells assessed as cell growth at 10 uM after 48 hrs by SRB assay relative to untreated control; conditions: MDA-MB-435, 48 h, read-out: Activity; summary of the method: as §1
BT-549 = assay: Cytotoxicity against human BT549 cells assessed as cell growth at 10 uM after 48 hrs by SRB assay relative to untreated control; conditions: BT-549, 48 h, read-out: Activity; summary of the method: as §2
KM12 = assay: Cytotoxicity against human KM12 cells assessed as cell growth at 10 uM after 48 hrs by SRB assay relative to untreated control; conditions: KM12, 48 h, read-out: Activity; summary of the method: as §2
SN12C = assay: Cytotoxicity against human SN12C cells assessed as cell growth at 10 uM after 48 hrs by SRB assay relative to untreated control; conditions: read-out: Activity; summary of the method: as §3
HCT-15 = assay: Cytotoxicity against human HCT15 cells assessed as cell growth at 10 uM after 48 hrs by SRB assay relative to untreated control; conditions: HCT-15, 48 h, read-out: Activity; summary of the method: as §2
M14 = assay: Cytotoxicity against human M14 cells assessed as cell growth at 10 uM after 48 hrs by SRB assay relative to untreated control; conditions: M14, 48 h, read-out: Activity; summary of the method: as §2
SF-268 = assay: Cytotoxicity against human SF268 cells assessed as cell growth at 10 uM after 48 hrs by SRB assay relative to untreated control; conditions: SF-268, 48 h, read-out: Activity; summary of the method: as §1
U-251 = assay: Cytotoxicity against human U251 cells assessed as cell growth at 10 uM after 48 hrs by SRB assay relative to untreated control; conditions: U-251, 48 h, read-out: Activity; summary of the method: as §3
DU-145 = assay: Cytotoxicity against human DU145 cells assessed as cell growth at 10 uM after 48 hrs by SRB assay relative to untreated control; conditions: DU-145, 48 h, read-out: Activity; summary of the method: as §2
HCC 2998 = assay: Cytotoxicity against human HCC2998 cells assessed as cell growth at 10 uM after 48 hrs by SRB assay relative to untreated control; conditions: HCC 2998, 48 h, read-out: Activity; summary of the method: as §2
[5] = Cytotoxicity against human NCI-ADR-RES cells assessed as cell growth at 10 uM after 48 hrs by SRB assay relative to untreated control; conditions: read-out: Activity; summary of the method: as §1
NCI-H522 = assay: Cytotoxicity against human NCI-H522 cells assessed as cell growth at 10 uM after 48 hrs by SRB assay relative to untreated control; conditions: NCI-H522, 48 h, read-out: Activity; summary of the method: as §1
RXF 393 = assay: Cytotoxicity against human RXF393 cells assessed as cell growth at 10 uM after 48 hrs by SRB assay relative to untreated control; conditions: RXF 393, 48 h, read-out: Activity; summary of the method: as §1
Malme-3M = assay: Cytotoxicity against human MALME-3M cells assessed as cell growth at 10 uM after 48 hrs by SRB assay relative to untreated control; conditions: read-out: Activity; summary of the method: as §2
A498 = assay: Cytotoxicity against human A498 cells assessed as cell growth at 10 uM after 48 hrs by SRB assay relative to untreated control; conditions: A498, 48 h, read-out: Activity; summary of the method: as §2
OVCAR-3 = assay: Cytotoxicity against human OVCAR3 cells assessed as cell growth at 10 uM after 48 hrs by SRB assay relative to untreated control; conditions: OVCAR-3, 48 h, read-out: Activity; summary of the method: as §1
HOP-92 = assay: Cytotoxicity against human HOP92 cells assessed as cell growth at 10 uM after 48 hrs by SRB assay relative to untreated control; conditions: HOP-92, 48 h, read-out: Activity; summary of the method: as §2

Compound | growth at 10 µM (NCI-H226) | growth at 10 µM (HOP-62) | growth at 10 µM (SW-620) | growth at 10 µM (SR) | growth at 10 µM (NCI-H460) | growth at 10 µM [1] | growth at 10 µM [2] | growth at 10 µM (SF-295) | growth at 10 µM [3] | growth at 10 µM (786-0) | growth at 10 µM (LOX IMVI) | growth at 10 µM (SK-MEL-28) | growth at 10 µM (K562) | growth at 10 µM [4] | growth at 10 µM (PC-3) | growth at 10 µM (MDA-MB-435) | growth at 10 µM (BT-549) | growth at 10 µM (KM12) | growth at 10 µM (SN12C) | growth at 10 µM (HCT-15) | also measured
C[C@@H]1NC(c2ccccc2)=Nc2nc3ccccn3c2C1=O | 88% | 102% | 93.5% | 106% | 104% | 121% | 82.5% | 89% | 103% | 103% | 84.2% | 113% | 108% | 114% | 82.5% | 91.6% | 93.2% | 98.9% | 112% | 104% | growth at 10 µM (M14): 99.8%; growth at 10 µM (SF-268): 103%; growth at 10 µM (U-251): 102%; growth at 10 µM (DU-145): 116%; growth at 10 µM (HCC 2998): 90.9%; growth at 10 µM [5]: 97.4%; growth at 10 µM (NCI-H522): 95.4%; growth at 10 µM (RXF 393): 104%; growth at 10 µM (Malme-3M): 99.5%; growth at 10 µM (A498): 84.6%; growth at 10 µM (OVCAR-3): 103%; growth at 10 µM (HOP-92): 75.5%
Cc1ccc(C2=Nc3nc4ccccn4c3C(=O)[C@@H]3CCCN23)cc1 | 86.5% | 82.9% | 101% | 88.5% | 102% | 98.8% | 80.3% | 96.7% | 98.2% | 98.1% | 87.4% | 108% | 104% | 91.1% | 81.9% | 91.1% | 94.2% | 98.6% | 101% | 95.3% | growth at 10 µM (M14): 94.8%; growth at 10 µM (SF-268): 88%; growth at 10 µM (U-251): 99.1%; growth at 10 µM (DU-145): 97.4%; growth at 10 µM (HCC 2998): 99.4%; growth at 10 µM [5]: 94.9%; growth at 10 µM (NCI-H522): 102%; growth at 10 µM (RXF 393): 85.2%; growth at 10 µM (Malme-3M): 102%; growth at 10 µM (A498): 68.5%; growth at 10 µM (OVCAR-3): 96.7%; growth at 10 µM (HOP-92): 78.3%
Cc1ccc(C2=Nc3nc4ccccn4c3C(=O)[C@H](C)N2)cc1 | 80.5% | 62.9% | 82.3% | 42.2% | 94.5% | 90.3% | 45.9% | 87.4% | 88.7% | 98.4% | 88.6% | 88.9% | 47.1% | 94% | 72.9% | 25.7% | 85.7% | 70.3% | 93.9% | 71.9% | growth at 10 µM (M14): 87%; growth at 10 µM (SF-268): 99.7%; growth at 10 µM (U-251): 95.5%; growth at 10 µM (DU-145): 112%; growth at 10 µM (HCC 2998): 104%; growth at 10 µM [5]: 79.6%; growth at 10 µM (NCI-H522): 66.5%; growth at 10 µM (RXF 393): 105%; growth at 10 µM (Malme-3M): 82.6%; growth at 10 µM (A498): 99.1%; growth at 10 µM (OVCAR-3): 90.4%; growth at 10 µM (HOP-92): 66.3%
